# Reference: ChEMBL document CHEMBL2010768, “Optimization of Potent Inhibitors of P. falciparum Dihydroorotate Dehydrogenase for the Treatment of Malaria” (ACS Med Chem Lett, 2011)
# Activity calls are given as the source filed them. The calls are words filed in the database; no cut-off is given here.
# Columns and labels:
# [1] = target: T1, Dihydroorotate dehydrogenase (Plasmodium falciparum, UniProt Q54A96); assay: Inhibition of Plasmodium falciparum DHODH after 20 mins by 2,6-dichloroindophenol-reduction based assay
# T1 sequence (Q54A96 whole entry): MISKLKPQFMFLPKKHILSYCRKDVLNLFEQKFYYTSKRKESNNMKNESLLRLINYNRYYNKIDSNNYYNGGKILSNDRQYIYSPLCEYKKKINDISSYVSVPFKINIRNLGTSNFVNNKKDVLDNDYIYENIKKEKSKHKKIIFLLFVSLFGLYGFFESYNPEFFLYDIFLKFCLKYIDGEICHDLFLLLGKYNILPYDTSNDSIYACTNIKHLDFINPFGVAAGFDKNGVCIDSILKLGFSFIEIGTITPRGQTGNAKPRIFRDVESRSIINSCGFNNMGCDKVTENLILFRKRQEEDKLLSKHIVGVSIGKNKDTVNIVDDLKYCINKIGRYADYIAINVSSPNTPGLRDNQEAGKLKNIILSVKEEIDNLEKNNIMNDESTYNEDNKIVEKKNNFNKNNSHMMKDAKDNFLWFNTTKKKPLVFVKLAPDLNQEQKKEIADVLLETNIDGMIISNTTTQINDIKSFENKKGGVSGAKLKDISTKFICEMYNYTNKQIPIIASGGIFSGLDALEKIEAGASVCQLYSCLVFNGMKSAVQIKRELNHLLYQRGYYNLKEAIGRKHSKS
# [2] = Cytotoxicity against human RPTEC after 4 days by alamar blue assay; type: cell-based; details: RPTEC cells, read-out: LC50
# Plasmodium falciparum [3] = assay: Antiplasmodial activity against Plasmodium falciparum 3D7 infected in […] after 72 hrs by SYBR green assay; type: functional, organism-based; details: 3D7, 72 h
# Plasmodium falciparum [4] = assay: Antiplasmodial activity against Plasmodium falciparum Dd2 infected in […] after 72 hrs by SYBR green assay; type: functional, organism-based; details: Dd2, 72 h
# [5] = Clearance in human liver microsomes by LC-MS/MS analysis; type: ADME, Microsome
# Method in brief: (§1)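 Liver microsome incubation. Predicted clearance is derived from a well-stirred model corrected for microsomal and protein binding.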
# Plasmodium berghei = assay: Inhibition of Plasmodium berghei DHODH after 20 mins by 2,6-dichloroindophenol-reduction based assay
# [6] = Clearance in mouse liver microsomes by LC-MS/MS analysis; type: ADME, Microsome; method in brief: as §1
# Plasmodium vivax = assay: Inhibition of Plasmodium vivax DHODH after 20 mins by 2,6-dichloroindophenol-reduction based assay
# [7] = target: Dihydroorotate dehydrogenase (quinone), mitochondrial (Homo sapiens, UniProt Q02127); assay: Inhibition of human DHODH after 20 mins by 2,6-dichloroindophenol-reduction based assay
# Sequence of Dihydroorotate dehydrogenase (quinone), mitochondrial (Q02127 whole entry): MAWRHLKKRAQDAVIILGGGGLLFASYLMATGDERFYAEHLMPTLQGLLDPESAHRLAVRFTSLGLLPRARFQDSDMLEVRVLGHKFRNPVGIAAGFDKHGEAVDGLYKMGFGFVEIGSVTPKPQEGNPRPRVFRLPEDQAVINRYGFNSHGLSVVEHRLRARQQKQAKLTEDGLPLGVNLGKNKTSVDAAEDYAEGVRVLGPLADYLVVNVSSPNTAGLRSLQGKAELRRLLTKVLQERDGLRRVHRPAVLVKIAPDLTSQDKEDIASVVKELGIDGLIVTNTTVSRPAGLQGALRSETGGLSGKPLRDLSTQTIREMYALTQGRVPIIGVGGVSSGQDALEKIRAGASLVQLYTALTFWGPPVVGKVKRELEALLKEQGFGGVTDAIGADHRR
IC50 [1] [nM],IC50 (Plasmodium falciparum [3]) [nM],IC50 (Plasmodium falciparum [4]) [nM],CLhep predicted [5] [mL/min/kg],inhibition (Plasmodium berghei),CLhep predicted [6] [mL/min/kg],inhibition (Plasmodium vivax),IC50 [7] [nM],SMILES,CC50 at 96 h [2] [nM]
609,143,290,6,Active,> 72,Active,,Cc1cccc2nc(C)n(-c3ccc(C(=O)NC4CC4)s3)c12,
28,128,113,,Active,,Active,,Cc1nc2c(OCC(F)F)cccc2n1-c1ccc(C(=O)NC2CC2)s1,
> 30000,> 40000,> 40000,,,,,,CN(C)C(=O)c1ccc(-n2cnc3ccccc32)s1,
95,36,60,11,Active,> 72,Active,7300,Cc1cc(F)c2c(c1)ncn2-c1ccc(C(=O)NC2CC2)s1,
21,5,6,< 4,Active,19,Active,,Cc1nc2c(Cl)cccc2n1-c1ccc(C(=O)NC2CC2)s1,
> 30000,> 5000,> 5000,,,,,,O=C(NC1CC1)c1ccc(-n2c(=O)[nH]c3ccccc32)s1,
62,17,8,10,Active,> 72,Active,14900,O=C(NC1CC1)c1ccc(-n2cnc3c(F)cccc32)s1,
111,93,113,< 4,Active,> 72,Active,,Cc1nc2ccc(F)cc2n1-c1ccc(C(=O)NC2CC2)s1,
,> 20000,7300,,,,,> 30000,CCCCNC(=O)c1ccc(-n2cnc3ccccc32)s1,
17,4,4,10,Active,> 72,Active,3100,Cc1cc(F)c2ncn(-c3ccc(C(=O)NC4CC4)s3)c2c1,
92,56,96,8,Active,68,Active,,Cc1nc2ccc(C(F)(F)F)cc2n1-c1ccc(C(=O)NC2CC2)s1,
35,8,18,7,Active,> 72,Active,5600,O=C(NC1CC1)c1ccc(-n2cnc3c(Cl)cc(F)cc32)s1,
32,10,17,12,Active,> 72,Active,,Cc1cc(F)c2nc(C)n(-c3ccc(C(=O)NC4CC4)s3)c2c1,
39,10,22,10,Active,66,Active,,Cc1cccc2c1nc(C)n2-c1ccc(C(=O)NC2CC2)s1,
34,8,6,< 4,Active,37,Active,,Cc1nc2c(F)cccc2n1-c1ccc(C(=O)NC2CC2)s1,
181,75,159,,Active,,Active,,Cc1nc2c(N(C)C)cccc2n1-c1ccc(C(=O)NC2CC2)s1,
> 30000,> 40000,> 30000,,,,,,NC(=O)c1ccc(-n2cnc3ccccc32)s1,
28,20,28,4,Active,> 72,Active,,Cc1nc2cc(C(F)(F)F)ccc2n1-c1ccc(C(=O)NC2CC2)s1,
56,33,74,10,Active,> 72,Active,,Cc1ccc2nc(C)n(-c3ccc(C(=O)NC4CC4)s3)c2c1,
25,12,13,5,Active,42,Active,> 30000,Cc1nc2c(Cl)cc(F)cc2n1-c1ccc(C(=O)NC2CC2)s1,
49,78,102,,Active,,Active,,Cc1nc2cc(Cl)ccc2n1-c1ccc(C(=O)NC2CC2)s1,
19,12,12,8,Active,> 72,Active,17200,O=C(NC1CC1)c1ccc(-n2cnc3cc(C(F)(F)F)ccc32)s1,
21,4,7,5,Active,26,Active,,Cc1nc2c(Br)cccc2n1-c1ccc(C(=O)NC2CC2)s1,

SMILES,IC50 [1] [nM],IC50 (Plasmodium falciparum [3]) [nM],IC50 (Plasmodium falciparum [4]) [nM],CLhep predicted [5] [mL/min/kg],inhibition (Plasmodium berghei),CLhep predicted [6] [mL/min/kg],inhibition (Plasmodium vivax),IC50 [7] [nM],CC50 at 96 h [2] [nM]
CCc1nc2ccccc2n1-c1ccc(C(=O)NC2CC2)s1,110,120,180,,,,,,> 62000
CC(C)NC(=O)c1ccc(-n2cnc3ccccc32)s1,680,560,810,,,,,,> 62000
CCNC(=O)c1ccc(-n2cnc3ccccc32)s1,140,100,150,,,,,,> 62000
CNC(=O)c1ccc(-n2cnc3ccccc32)s1,1080,280,420,,,,,,> 62000
Cc1ccc2c(c1)nc(C)n2-c1ccc(C(=O)NC2CC2)s1,56,87,130,8,Active,> 72,Active,,
CN(C)c1nc2ccccc2n1-c1ccc(C(=O)NC2CC2)s1,5600,> 1000,> 1000,,,,,,> 62000
O=C(NC1CCCC1)c1ccc(-n2cnc3ccccc32)s1,2510,4400,5500,,,,,,
O=C(NC1CCC1)c1ccc(-n2cnc3ccccc32)s1,420,410,440,,,,,,> 62000
Cc1nc2ccc(OC(F)(F)F)cc2n1-c1ccc(C(=O)NC2CC2)s1,52,36,53,10,Active,41,Active,,
Cc1nc2ccccc2n1-c1ccc(C(=O)NC2CC2)s1,80,90,110,,,,,,> 62000
O=C(NC1CC1)c1ccc(-n2cnc3ccccc32)s1,60,80,90,,,,,,> 62000
